Activity calls are given as the source filed them. The rule behind the calls is not given here.

For series [1], the target named is T1, Inhibitor of nuclear factor kappa-B kinase subunit alpha (Homo sapiens) (UniProt O15111).
T1 sequence (whole entry): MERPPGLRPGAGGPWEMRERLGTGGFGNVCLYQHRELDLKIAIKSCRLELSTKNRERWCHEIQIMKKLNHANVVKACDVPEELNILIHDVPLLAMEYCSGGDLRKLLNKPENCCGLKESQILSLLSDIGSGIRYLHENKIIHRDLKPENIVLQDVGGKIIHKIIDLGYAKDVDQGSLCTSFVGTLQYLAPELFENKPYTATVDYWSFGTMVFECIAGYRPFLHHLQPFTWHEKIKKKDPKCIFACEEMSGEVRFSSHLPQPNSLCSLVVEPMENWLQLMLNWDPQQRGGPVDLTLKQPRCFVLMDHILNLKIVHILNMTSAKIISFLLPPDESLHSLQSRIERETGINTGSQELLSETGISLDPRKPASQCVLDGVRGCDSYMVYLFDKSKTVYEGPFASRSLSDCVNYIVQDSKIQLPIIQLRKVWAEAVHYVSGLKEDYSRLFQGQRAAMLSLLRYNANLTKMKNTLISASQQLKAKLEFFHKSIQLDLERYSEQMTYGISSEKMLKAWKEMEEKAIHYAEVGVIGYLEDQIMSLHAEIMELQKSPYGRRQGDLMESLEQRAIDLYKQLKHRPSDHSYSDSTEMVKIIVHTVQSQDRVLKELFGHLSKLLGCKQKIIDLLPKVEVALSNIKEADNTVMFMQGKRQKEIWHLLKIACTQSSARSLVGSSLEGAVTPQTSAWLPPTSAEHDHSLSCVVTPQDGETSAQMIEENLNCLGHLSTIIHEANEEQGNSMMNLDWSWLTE
The experiment in a line: Binding affinity to IKKalpha in human HeLa cells at 10 uM preincubated with IL-1 beta for 3 hrs followed by incubation with compound for 2 hrs by pull down based western blotting analysis. Format: cell-based. The procedure, abridged:
(§1)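 Alkyne-tagged probe pull-down in IL-1β-stimulated HeLa cells. Protein captured by the probe was analysed by Western blotting.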
On the technique in general: A western blot detects proteins with antibodies after separation by electrophoresis.

In series [2] the target is T1, Inhibitor of nuclear factor kappa-B kinase subunit alpha (Homo sapiens). The experiment in a line: Irreversible covalent binding affinity to IKKalpha in human HeLa cells at 10 uM preincubated with IL-1 beta for 3 hrs followed by incubation with compound for 2 hrs measured following rigorous washing by pull down based western blotting analysis. Format: cell-based. The procedure, abridged: as §1

The target is the same in series [3]. The experiment in a line: Binding affinity to IKKalpha in human HeLa cells at 50 uM preincubated with IL-1 beta for 3 hrs followed by incubation with compound for 2 hrs by pull down based western blotting analysis. The format is cell-based. A digest of the protocol:
as §1

Series [4] is described as follows: Cytotoxicity against human Hs895T cells assessed as reduction in cell viability measured after 24 hrs by CellTiter-Glo luminescent assay. The format is functional, cell-based. The procedure, abridged: (§2)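 High-throughput viability screen of test agents across a panel of 22 cancerous and noncancerous human cell lines. Viability was read by CellTiter-Glo luminescence.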

Another series relates to CA46. Put plainly: Cytotoxicity against human CA46 cells assessed as reduction in cell viability measured after 24 hrs by CellTiter-Glo luminescent assay. To be noted: CA46, 24 h. The format is functional, cell-based. The procedure, abridged:
as §2

For a further series, the system named is Hs-578T. Put plainly: Cytotoxicity against human Hs-578T cells assessed as reduction in cell viability measured after 24 hrs by CellTiter-Glo luminescent assay. Format: functional, cell-based. The procedure, abridged: as §2
In general terms: Cellular ATP, detected with luciferase, serves as a proxy for viable cell number.

The next series has as its system SUD4. Put plainly: Cytotoxicity against human SU-DHL-4 cells assessed as reduction in cell viability measured after 24 hrs by CellTiter-Glo luminescent assay. The format is functional, cell-based. To be noted: SU-DHL-4, 24 h. The procedure, abridged: as §2
The nature of series [5]: Cytotoxicity against human Hs888Lu cells assessed as reduction in cell viability measured after 24 hrs by CellTiter-Glo luminescent assay. The format is cell-based. A digest of the protocol: as §2
Series [6] is described as follows: Cytotoxicity against human Hs895SK cells assessed as reduction in cell viability measured after 24 hrs by CellTiter-Glo luminescent assay. Format: cell-based. To be noted: Hs 895.Sk. A digest of the protocol:
as §2

The nature of series [7]: Cytotoxicity against human Hs578Bst cells assessed as reduction in cell viability measured after 24 hrs by CellTiter-Glo luminescent assay. The format is cell-based. A digest of the protocol: as §2
The next series has as its system RCK8. Put plainly: Cytotoxicity against human RC-K8 cells assessed as reduction in cell viability measured after 24 hrs by CellTiter-Glo luminescent assay. Format: functional, cell-based. To be noted: RCK8, 24 h. The procedure, abridged:
as §2

The next series deals with Transcription factor p65 (Homo sapiens, UniProt Q04206). Put plainly: Binding affinity to NF-kappaB RelA (unknown origin) by SPR analysis. In general terms: SPR reads the build-up and loss of mass on a sensor chip optically.
Sequence of Transcription factor p65 (Q04206 whole entry): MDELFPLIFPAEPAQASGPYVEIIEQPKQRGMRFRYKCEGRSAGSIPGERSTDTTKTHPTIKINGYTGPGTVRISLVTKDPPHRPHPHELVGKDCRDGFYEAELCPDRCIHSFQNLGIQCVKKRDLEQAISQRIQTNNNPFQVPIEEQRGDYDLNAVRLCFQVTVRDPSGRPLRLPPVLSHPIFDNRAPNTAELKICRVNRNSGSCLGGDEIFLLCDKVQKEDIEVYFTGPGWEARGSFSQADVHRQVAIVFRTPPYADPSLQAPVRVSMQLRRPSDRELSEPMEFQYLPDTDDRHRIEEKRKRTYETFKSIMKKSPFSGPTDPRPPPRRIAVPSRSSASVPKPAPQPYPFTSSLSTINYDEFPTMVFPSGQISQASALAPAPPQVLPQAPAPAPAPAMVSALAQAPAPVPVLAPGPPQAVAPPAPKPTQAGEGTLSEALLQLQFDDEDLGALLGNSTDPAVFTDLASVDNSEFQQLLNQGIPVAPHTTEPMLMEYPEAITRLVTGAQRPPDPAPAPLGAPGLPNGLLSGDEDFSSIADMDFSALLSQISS
A further series deals with HCC1599. The experiment in a line: Cytotoxicity against human HCC1599 cells assessed as reduction in cell viability measured after 24 hrs by CellTiter-Glo luminescent assay. The format is functional, cell-based. To be noted: HCC1599, 24 h. The procedure, abridged: as §2
Another series relates to HEK-293T. The experiment in a line: Cytotoxicity against human HEK293T cells assessed as reduction in cell viability measured after 24 hrs by CellTiter-Glo luminescent assay. Format: cell-based. The procedure, abridged: as §2
Series [8] can be described thus: Inhibition of IKKalpha/IKKbeta in human HEK293T cells transfected with firefly luciferase gene assessed as inhibition of TNF-alpha-stimulated NF-kappaB signalling preincubated for 1 hr followed by TNF alpha stimulation measured after 3 hrs by luciferase reporter gene assay. Format: cell-based. To be noted: HEK-293T. A digest of the protocol: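 Commercial NF-κB-driven luciferase reporter assay in HEK 293T cells stimulated with TNFα. EC50 was derived from the luminescence readout.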

The target in series [9] is T2, Nuclear factor NF-kappa-B p105 subunit (Homo sapiens, UniProt P19838).
T2 sequence (P19838 whole entry): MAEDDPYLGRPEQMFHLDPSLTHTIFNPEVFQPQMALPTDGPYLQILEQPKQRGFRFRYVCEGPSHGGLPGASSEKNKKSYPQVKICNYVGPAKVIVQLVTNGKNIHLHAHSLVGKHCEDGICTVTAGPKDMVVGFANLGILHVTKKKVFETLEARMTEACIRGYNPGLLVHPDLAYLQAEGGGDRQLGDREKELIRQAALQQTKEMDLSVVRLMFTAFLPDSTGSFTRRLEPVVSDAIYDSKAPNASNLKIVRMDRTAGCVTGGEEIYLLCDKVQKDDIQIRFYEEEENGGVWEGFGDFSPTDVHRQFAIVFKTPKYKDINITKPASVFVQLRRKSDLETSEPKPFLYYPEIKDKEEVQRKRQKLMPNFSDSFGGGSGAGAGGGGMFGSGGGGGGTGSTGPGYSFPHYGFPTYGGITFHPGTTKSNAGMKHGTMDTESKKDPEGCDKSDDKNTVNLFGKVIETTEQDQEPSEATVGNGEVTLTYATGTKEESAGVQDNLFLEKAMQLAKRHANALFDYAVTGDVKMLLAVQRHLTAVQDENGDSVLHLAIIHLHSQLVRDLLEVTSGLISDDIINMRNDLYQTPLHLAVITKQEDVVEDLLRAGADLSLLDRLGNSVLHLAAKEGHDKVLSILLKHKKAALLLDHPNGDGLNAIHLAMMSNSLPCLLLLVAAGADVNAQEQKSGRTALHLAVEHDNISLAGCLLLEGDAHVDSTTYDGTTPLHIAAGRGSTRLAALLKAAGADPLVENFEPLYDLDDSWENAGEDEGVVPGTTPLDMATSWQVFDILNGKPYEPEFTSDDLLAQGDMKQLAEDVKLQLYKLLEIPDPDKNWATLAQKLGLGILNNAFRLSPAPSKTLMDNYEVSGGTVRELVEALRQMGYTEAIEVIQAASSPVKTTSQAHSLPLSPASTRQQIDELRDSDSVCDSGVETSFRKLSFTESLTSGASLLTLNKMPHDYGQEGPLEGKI
Put plainly: Binding affinity to NF-kappaB p50 (unknown origin) by SPR analysis.

In another series the test system is NCI-H446. The experiment in a line: Cytotoxicity against human NCI-H446 cells assessed as reduction in cell viability measured after 24 hrs by CellTiter-Glo luminescent assay. Format: functional, cell-based. To be noted: NCI-H446, 24 h. A digest of the protocol: as §2
The subject of another series is PSN1. Put plainly: Cytotoxicity against human PSN1 cells assessed as reduction in cell viability measured after 24 hrs by CellTiter-Glo luminescent assay. Format: functional, cell-based. To be noted: PSN1, 24 h. A digest of the protocol:
as §2

The target of series [10] is T1, Inhibitor of nuclear factor kappa-B kinase subunit alpha (Homo sapiens). The experiment in a line: Inhibition of JRA-031 binding to IKKalpha in TNF-alpha-stimulated human HEK293T cells at 1 uM pretreated with compound for 1 hr followed by labeling with JRA-031 for 1 hr followed by stimulation with TNF-alpha for 1 hr by pull down based mass spectrometry. The format is cell-based. To be noted: HEK-293T.

The target in series [11] is T3, Inhibitor of nuclear factor kappa-B kinase subunit beta (Homo sapiens) (UniProt O14920).
T3 sequence (whole entry): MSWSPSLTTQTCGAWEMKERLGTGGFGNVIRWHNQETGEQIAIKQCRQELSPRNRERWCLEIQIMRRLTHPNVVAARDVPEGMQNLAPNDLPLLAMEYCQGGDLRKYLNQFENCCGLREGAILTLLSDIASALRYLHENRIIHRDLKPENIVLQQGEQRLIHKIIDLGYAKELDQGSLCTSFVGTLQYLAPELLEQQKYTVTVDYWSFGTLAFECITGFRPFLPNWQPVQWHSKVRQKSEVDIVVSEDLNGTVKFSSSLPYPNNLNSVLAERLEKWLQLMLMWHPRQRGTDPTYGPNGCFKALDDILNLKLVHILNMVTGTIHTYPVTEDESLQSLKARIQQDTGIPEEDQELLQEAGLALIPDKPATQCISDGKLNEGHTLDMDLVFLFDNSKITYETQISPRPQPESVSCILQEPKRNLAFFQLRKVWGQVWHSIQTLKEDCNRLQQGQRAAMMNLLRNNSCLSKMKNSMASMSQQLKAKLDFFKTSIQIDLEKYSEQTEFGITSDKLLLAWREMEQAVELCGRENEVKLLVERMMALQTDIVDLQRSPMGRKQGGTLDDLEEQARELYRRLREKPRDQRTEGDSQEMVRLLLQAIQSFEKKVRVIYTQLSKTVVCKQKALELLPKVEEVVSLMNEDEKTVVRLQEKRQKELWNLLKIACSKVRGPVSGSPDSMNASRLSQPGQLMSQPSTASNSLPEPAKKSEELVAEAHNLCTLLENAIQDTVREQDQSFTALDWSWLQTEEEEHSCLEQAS
Put plainly: Inhibition of JRA-031 binding to IKKbeta in TNF-alpha-stimulated human HEK293T cells at 1 uM pretreated with compound for 1 hr followed by labeling with JRA-031 for 1 hr followed by stimulation with TNF-alpha for 1 hr by pull down based mass spectrometry. The format is cell-based. To be noted: HEK-293T.

Series [12] can be described thus: Toxicity in po dosed rat. To be noted: in vivo. The format is organism-based.

On to `C#CCCNC(=O)[C@H]1[C@@H]2[C@@]3(C)C(=O)C=C[C@@]2(OC3=O)[C@@H]2CC[C@]3(O)C[C@@]21CC3=C`, for which the inhibition result in [1] and in series [2] was “Active” throughout.

Turning to `C#CCCNC(=O)[C@H]1[C@H]2[C@@]3(C=C[C@H](O)[C@@]2(C)C(=O)O3)[C@@H]2CC[C@]3(O)C[C@@]21CC3=C`, in series [3], the inhibition entry was “inactive”.

Turning to `C=C1C[C@]23C[C@@]1(O)CC[C@@H]2c1cccc(C)c1[C@@H]3C(=O)O`, the IC50 (in [4]; with CA46; with Hs-578T; in the series with SUD4; in [5]; in series [6]) was over 10 µM each time. In addition, the IC50 (in series [7]; in the series on RCK8; in the series on HCC1599; in the series with HEK-293T; in the series with NCI-H446; in the series with PSN1) was over 10 µM in each case. Also, the Kd at Transcription factor p65 was determined as 6.34 µM; in series [9] it was 0.076 µM. The EC50 in [8] is over 100 µM.

Consider `C=C1C[C@]23C[C@@]1(O)CC[C@H]2[C@@]12C=C[C@H](O)[C@@](C)(C(=O)O1)[C@H]2[C@@H]3C(=O)OC`, for which the IC50 (in [4]; in the series on CA46; in the series with Hs-578T; in the series on SUD4; in series [5]; in [6]) was over 10 µM in each case. For the same compound, the IC50 (in series [7]; in the series with RCK8; in the series on HCC1599; with HEK-293T; with NCI-H446; with PSN1) was over 10 µM each time. For the same compound, the inhibition entry in series [10] and in series [11] was “inactive” throughout. Further, the EC50 in series [8] was over 100 µM.

Compound `C=C1C[C@]23C[C@@]1(O)CC[C@H]2[C@@]12C=C[C@H](O)[C@@](C)(C(=O)O1)[C@H]2[C@@H]3C(=O)O` [GIBBERELLIN A3] had an LD50 in [12] of 6300 mg/kg. The IC50 (in series [4]; with CA46; with Hs-578T; in the series with SUD4; in series [5]; in series [6]) was over 10 µM each time. The IC50 (in series [7]; with RCK8; in the series with HCC1599; in the series with HEK-293T; in the series on NCI-H446; in the series with PSN1) was over 10 µM each time. In series [8], the EC50 is over 100 µM.

As to `C=C1C[C@]23C[C@@]1(O)CC[C@H]2c1cc(Br)c(O)c(C)c1[C@@H]3C(=O)OC`, the IC50 (in series [4]; in the series with CA46; in the series with Hs-578T; with SUD4; in series [5]; in series [6]) was over 10 µM in each case. The IC50 (in series [7]; with RCK8; with HCC1599; in the series on HEK-293T; with NCI-H446; with PSN1) was over 10 µM in each case. The EC50 in series [8] is over 100 µM.

As usually defined, the IC50 is the point on the concentration scale where inhibition reaches its midpoint. In general, Kd refers to the equilibrium constant for the complex coming apart. A higher Kd goes with lower affinity. For orientation: EC50 means the concentration giving half of the maximal effect. Usually LD50 stands for the dose at which mortality reaches 50%. Low values mean a more toxic substance, high ones a less toxic substance.
